# Data: PubChem BioAssay AID504477 (NMMLSC, 2011)
# Activity calls are given as the source filed them.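 How the source made its calls: active means compounds whose self-toxic dose exceeds tenfold the dose that restores mitoxantrone killing of resistant cells; inactive means the rest.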
# Tested on: Igrov ABCG2 cells + mitoxantrone, trypan blue viability, 3 d
# Assay: chemosensitization of ABCG2-expressing resistant cells – Igrove cells, mitoxantrone, trypan blue, SAR set 2, SAR follow-up (AID 504477)
# Outline: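 Technique: trypan blue counts by light microscopy; test system: ABCG2-expressing Igrove cells; quantity: 100,000 cells per mL; doses: test compound concentration series […] 1-100 µM; evaluation: compound level halving cell viability; times: compound exposure 3 days; probe or stimulus: mitoxantrone selective agent at one fixed concentration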
row,SMILES,CC50
1,CC(=O)N1CCN(c2cc(-c3ccco3)nc3cc(-c4ccccc4)nn23)CC1,> 100 µM
2,CC(=O)N1CCN(c2cc(-c3ccco3)nc3cc(-c4cccc(Cl)c4)nn23)CC1,> 100 µM
3,COc1cccc(-c2cc3nc(-c4ccco4)cc(N4CCN(C(C)=O)CC4)n3n2)c1,> 100 µM
4,COc1ccccc1-c1cc(N2CCN(C(=O)c3ccoc3)CC2)n2nc(-c3ccccc3)cc2n1,> 7.62 µM (inactive)
5,COc1ccc(-c2cc3nc(-c4ccco4)cc(N4CCN(C(=O)c5ccoc5)CC4)n3n2)cc1,> 100 µM
6,O=C(c1ccoc1)N1CCN(c2cc(-c3ccco3)nc3cc(-c4ccco4)nn23)CC1,> 100 µM
